High-throughput results: PubChem BioAssay, several laboratories
dFosB activator: activators of delta FosB homodimer, primary screen, biochemical, fluorescence polarization, TAMRA-CDK5 oligo, single point | 340,000 compounds, 0.99% hits | Protein FosB (Mus musculus), P13346 | purified delta FosB; percent of positive-control signal above neutral wells | activation, % at 25 µM;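 active = mean activation above about 17%, with every replicate also reaching it, limit read from the data, passing the limit was not always enough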
VIM-2 inh: VIM-2 metallo-beta-lactamase inhibitors, primary screen, biochemical, epi-absorbance readout, Pseudomonas aeruginosa enzyme | purified VIM-2, nitrocefin hydrolysis, epi-absorbance fluorescence | 290,000 compounds, 0.89% hits | inhibition, % at 5.6 µM;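 active = inhibition above the mean of all tested compounds plus 3 SD, cutoff set per screening run, cut at about 7.5% in these data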;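 note: red hydrolysis product quenches plate fluorescence so inhibitors raise well fluorescence; 0% = enzyme with DMSO and 100% = DMSO without enzyme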
IMP-1 inh: IMP-1 metallo-beta-lactamase inhibitors, primary screen, biochemical, epi-absorbance readout, Pseudomonas aeruginosa enzyme; metallo-beta-lactamase IMP-1 (Pseudomonas aeruginosa); purified IMP-1, nitrocefin hydrolysis, epi-absorbance fluorescence; inhibition, % at 5.6 µM; 290,000 compounds, 0.45% hits;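 active = inhibition above the mean plus 3 SD of all compounds in the same screening run, cut at about 4.5% in these data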;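 note: 0% = IMP-1 with DMSO and 100% = DMSO wells lacking enzyme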
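assay system = purified recombinant IMP-1 metallo-beta-lactamase enzyme | schedule = 15 min preincubation plus 25 min reaction at 25 °C | signal = Epi-absorbance fluorescence, 480 nm excitation, 530 nm emission | read-out basis = percent inhibition from optical density relative to buffer-blank wells | controls = IMP-1 with DMSO as 0%, enzyme-free DMSO as 100%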
m5-HT2A agonist: mouse Htr2a agonists via beta-arrestin recruitment, primary screen, cell-based, luminescence | activation, % at 7.6 µM | 5-hydroxytryptamine receptor 2A (Mus musculus), P35363 | 360,000 compounds, 0.66% hits | CHO-K1 mHTR2A beta-arrestin complementation; percent of 30 µM serotonin response;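 active = activation above a run cutoff, the mean activation of all tested compounds plus 3 SD, cut at about 14% in these data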;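 note: 0% = plate median of compound wells and 100% = 30 µM serotonin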
Target sequence (P35363 whole entry, looked up): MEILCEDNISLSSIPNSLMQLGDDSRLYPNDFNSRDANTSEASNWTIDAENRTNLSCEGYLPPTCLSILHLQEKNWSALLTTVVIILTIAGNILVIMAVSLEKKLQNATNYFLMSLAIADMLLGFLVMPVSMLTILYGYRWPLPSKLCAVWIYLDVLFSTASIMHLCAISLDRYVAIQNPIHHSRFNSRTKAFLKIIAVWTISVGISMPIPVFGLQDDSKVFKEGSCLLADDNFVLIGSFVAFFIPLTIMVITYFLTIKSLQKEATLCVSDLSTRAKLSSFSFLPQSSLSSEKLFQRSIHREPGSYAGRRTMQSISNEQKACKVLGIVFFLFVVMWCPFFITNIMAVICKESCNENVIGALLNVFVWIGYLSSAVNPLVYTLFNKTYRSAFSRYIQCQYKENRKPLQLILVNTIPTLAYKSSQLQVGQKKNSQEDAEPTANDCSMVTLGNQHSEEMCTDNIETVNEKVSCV
Numbers without * were called inactive; / = no result given. An excerpt weighted towards active compounds, which were near 2.5% of everything screened.

SMILES	dFosB activator	VIM-2 inh	IMP-1 inh	m5-HT2A agonist
CN(C)c1ccc(/C=C/c2cc[n+](C)cc2)cc1	32.1*	-2.3	-4.6	6.8
COc1cc(C(=O)N/N=C/c2ccc(OC)c(CN3CCN(c4ccc(F)cc4)CC3)c2)ccc1O	39.4*	-0.4	-0.6	-7.4
O=C(Nc1cccc(N2C(=O)C3CCCCC3C2=O)c1)c1ccccc1 (stereo not drawn)	-3.7	-3.3	-0.4	8.7
CC(=O)Nc1cccc(Nc2cc(C)nn2C)c1	/	/	/	-1.2
O=C1C(NS(=O)(=O)c2ccc(Cl)cc2)=C(N2CCCCC2)C(=O)c2ccccc21	3.5	9.3*	0.1	-1.4
NC1=NC(c2ccc(F)cc2)n2c(nc3ccccc32)N1 (stereo not drawn)	1.9	-1.9	-3.0	2.5
COc1cc(NCCCCCCN)c2ncccc2c1OC	18.0*	/	/	4.4
Cc1ccc(C(=O)Nc2cc3[nH]c(=O)oc3cc2C)cc1	1.0	-6.6	-3.7	5.6
COCCn1c(=NC(=O)c2ccc(S(=O)(=O)N3CCc4ccccc4C3)cc2)sc2cc(S(N)(=O)=O)ccc21	-10.3	-2.5	-3.3	3.2
COc1cc(-c2cc(C(=O)Nc3ccc(C)c(S(=O)(=O)N4CCOCC4)c3)c3ccccc3n2)cc(OC)c1OC	33.4*	/	/	2.3
CN(CC(=O)Nc1ccc(N2CCOCC2)cc1)C(=O)CSc1ccc(F)cc1	-1.0	/	/	6.0
CNC(=O)C[C@H]1C(=O)N(CCc2ccccc2)C[C@@H]1c1ccc(OC)cc1	/	/	/	-4.2
COc1cccc(/C=C/C(=O)NCc2cn3cc(Cl)ccc3n2)c1	17.4*	-1.2	-1.9	-0.1
Cc1ccc(S(=O)(=O)N[C@@H](C)CO)cc1	/	/	/	2.9
Cn1ccn(CCCCCCn2ccn(C)c2=S)c1=S	/	/	/	5.5
CN(C)C(=O)/C(=C/c1ccc(-c2cccc([N+](=O)[O-])c2)o1)NC(=O)c1ccccc1	-6.4	6.2	-5.3	-2.8
CCCN(CCC)CCNC(=O)c1cc2c(=O)n(CC)c3ccccc3c2s1	-22.4	10.3*	-1.1	-0.2
N#CC(C(=O)NCc1ccccc1)c1nc2ccccc2nc1N1CCCC1 (stereo not drawn)	-7.9	0.3	8.2*	0.5
CCOC(=O)c1c(NC(=O)c2ccc(S(=O)(=O)N3CCOCC3)cc2)sc2c1CCN(C)C2	-13.1	8.6*	1.6	-4.7
COc1ccc(CC(=O)Nc2cccc(-c3ccc4nnc(C)n4n3)c2)cc1OC	72.7*	-2.8	-3.2	-4.3
Cn1cc(SCC(=O)N2CCCc3ccccc32)c2ccccc21	-9.5	-0.1	6.9*	-8.4
CCN1CCN(C(=O)Cn2nc(C)c3sc4ccccc4c3c2=O)CC1	-0.1	9.3*	-0.6	5.4
C/C=C(\C)CN1CCN(c2ccccc2)CC1	-2.5	-4.0	0.2	13.9
CC(Cc1ccco1)NC(=O)c1ccc(C(F)(F)F)cc1 (stereo not drawn)	0.1	-0.1	-4.5	-5.2
CCOC(=O)N1CCN(C2=C(NS(=O)(=O)c3ccccc3)C(=O)c3ccccc3C2=O)CC1	-11.1	9.4*	-2.5	0.5
SMILES	dFosB activator	VIM-2 inh	IMP-1 inh	m5-HT2A agonist
COc1ccc(OC)c(CN2C(=O)c3ccccc3C2c2nnnn2-c2c(C)cccc2C)c1 (stereo not drawn)	/	/	/	0.1
O=C(/C=C/c1ccccc1)c1ccc(NC2=NCCCS2)cc1	3.9	1.8	-0.2	-6.8
COc1ccc(NC(=O)c2oc3ccccc3c2NC(=O)C2CC2)cc1OC	-13.2	9.0*	0.0	-2.3
Cc1ccc(CC2C(=O)N(c3ccccc3)C(=O)C2C)cc1 (stereo not drawn)	-6.9	-1.1	-0.6	-1.2
O=C(c1ccc(CS(=O)c2cccc(Cl)c2)o1)N1CCN(c2ccccn2)CC1 (stereo not drawn)	3.7	-0.3	-1.0	5.2
Cc1ccc(C)c(OCCC(=O)OCC(=O)NCCc2ccc(S(N)(=O)=O)cc2)c1	-0.2	/	/	3.7
O=C(NC(Cc1nn[nH]n1)C(=O)OCc1ccccc1)OCc1ccccc1 (stereo not drawn)	/	/	/	3.9
CC(C)c1cc(NCCOCCO)n2c(nc3ccccc32)c1C#N	4.0	11.9*	-0.5	11.2
Cc1nc(N2CCN(Cc3nc4ccccc4[nH]3)CC2)c2oc3ccccc3c2n1	-22.9	11.5*	-6.5	2.7
CCN(CC)CC(=O)n1c2c(c3ccccc31)CCCC2	0.2	11.9*	-0.2	-1.8
CCN(CC)c1ccc(C(=O)NNC(=O)Cn2c(=O)cnc3ccccc32)cc1	/	/	/	-0.5
Cn1c(NCc2cccnc2)nc2c1c(=O)n(Cc1ccccc1F)c(=O)n2C	-6.9	8.3*	-2.7	-2.2
